Measured values gathered from unrelated publications.
Protocols differ between the studies behind these lines.
Target: Cyclin-dependent kinase 14 (CDK14, Homo sapiens, UniProt O94921)

COc1ccnn2ncc(-c3ccnc(N(C)C)n3)c12 gave a remaining binding of 100% (binding; 1 µM).
With CNC(=O)[C@@H]1CC[C@@H](n2c(-c3ccc4cnccc4c3)nc3ccc(C(=O)NCc4cccc(C(N)=O)c4)cc32)C1 the remaining binding was 100% (binding; competition with immobilised ligand; 1 µM).
For Cc1cnn2ncc(-c3ccnc(N(C)C)n3)c2c1, the remaining binding was 91% (binding; 1 µM).
O=C(N[C@H]1CCCCC/C=C\C2C[C@@]2(C(=O)O)NC(=O)[C@@H]2C[C@@H](Oc3ccncc3)CN2C1=O)OC1CCCC1 (stereo partly shown) gave a remaining binding of 91% (binding; competition with immobilised ligand; 1 µM).
With CN(C)c1nccc(-c2cnc3ncccn23)n1 the remaining binding was 100% (binding; 1 µM).
The remaining binding of c1cncc(-c2cccc(Nc3nccc(NC4CCCCC4)n3)c2)c1 is reported as 90% (binding; competition with immobilised ligand; 10 µM).
Cc1cc(C)c(-n2ccn3nc(-c4cccnc4)cc23)cc1NC(=O)c1cc(C#N)cc(S(F)(F)(F)(F)F)c1 gave a remaining binding of 100% (cell-free assay; competition with immobilised ligand; 0.1 µM).
The remaining binding of Nc1ncc2c(n1)-c1c([nH]c3ccc(C#CC4CC4)cc13)CCCC2 is reported as 88% (binding; competition with immobilised ligand; 1 µM).
With CCN1CCN(Cc2ccc(C(=O)Nc3ccc(C)c(Oc4ccc5c(c4)CC(=O)N5)c3)cc2C(F)(F)F)CC1 the remaining binding was 100% (binding; competition with immobilised ligand; 1 µM).
With N[C@@H]1CCN(c2nccc(-c3cnn4ncccc34)n2)C1 the remaining binding was 100% (binding; 1 µM).
For CN(C(=O)c1ccccc1)c1cc(N(C)c2ccc3c(c2)CCc2ccc(C(=O)NCCN4CCOCC4)cc2C3=O)ccc1F, the remaining binding was 100% (cell-free assay; competition with immobilised ligand; 1 µM).
O=C(NCC1CCOCC1)c1n[nH]cc1NC(=O)c1c(F)cccc1F has a remaining binding of 79% (binding; competition with immobilised ligand; 1 µM).
The remaining binding of CN(C)c1nccc(-c2cnn3ncccc23)n1 is reported as 89% (binding; 1 µM).
With CC(=O)N1CCC(c2ccc(C(=O)NC3=NCCN3)cc2C(F)(F)F)CC1 the remaining binding was 100% (cell-free assay; competition with immobilised ligand; 1 µM).
With O=C(NCCCN1CCOCC1)c1ccc(Nc2nccc(-c3cc4ccccc4s3)n2)cc1 the remaining binding was 100% (binding; competition with immobilised ligand; 1 µM).
For CNCc1ccccc1-c1csc([C@H](C)Nc2nc(C)nc3cc(OC)c(OC)cc23)c1, the remaining binding was 100% (cell-free assay; competition with immobilised ligand; 1 µM).
O=C(c1ccc(Nc2nccc(-c3cc4ccccc4s3)n2)cc1)N1CCC(N2CCCC2)CC1 gave a remaining binding of 100% (binding; competition with immobilised ligand; 1 µM).
With Cc1cc(NC(=O)c2cccc(S(F)(F)(F)(F)F)c2)cc(-n2ccn3nc(-c4cccnc4)cc23)c1 the remaining binding was 93.8% (cell-free assay; competition with immobilised ligand; 1 µM).
O=C(NCCCN1CCOCC1)c1ccc(Nc2ncc(Cl)c(-c3ccc(Cl)s3)n2)cc1 has a remaining binding of 37% (binding; competition with immobilised ligand; 1 µM).
